Screens: PubChem BioAssay, Johns Hopkins Ion Channel Center
KCNK3 block – human KCNK3 channel inhibition, primary screen; AID 602410; B-score at 10 µM; CHO-KCNK3 thallium flux, FluxOR fluorescence; stronger effect = lower value; 0.84% of 340,000 active; O14649;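 active = B-score under library mean minus 4 SD, starting fluorescence ratio at most library mean plus 5 SD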;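 also: more negative B-score means stronger inhibition of thallium flux through KCNK3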
KCNK9 inh – blocks the human KCNK9 two-pore domain potassium channel; Q9NPC2; HEK293 KCNK9, FluxOR thallium flux fluorescence; stronger effect = lower value; B-score at 10 µM; 1.2% of 310,000 active;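 active = ratio B-score over 3 SD below the library mean, with starting fluorescence within 5 SD of its mean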;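 also: negative B-score means less thallium flux so channel inhibition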
Target sequence (Q9NPC2 whole entry, looked up, the tested form may be a part): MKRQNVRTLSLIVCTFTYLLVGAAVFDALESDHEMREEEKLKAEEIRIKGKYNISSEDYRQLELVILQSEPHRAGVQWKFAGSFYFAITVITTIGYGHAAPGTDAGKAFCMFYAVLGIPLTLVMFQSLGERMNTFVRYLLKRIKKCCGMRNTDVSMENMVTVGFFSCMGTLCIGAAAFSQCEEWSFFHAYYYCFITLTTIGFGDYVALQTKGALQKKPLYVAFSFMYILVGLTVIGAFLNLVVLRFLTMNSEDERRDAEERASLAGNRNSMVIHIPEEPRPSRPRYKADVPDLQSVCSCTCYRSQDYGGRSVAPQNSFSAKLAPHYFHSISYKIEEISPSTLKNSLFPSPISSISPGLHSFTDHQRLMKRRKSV
hERG protect – hERG (human) protection from proarrhythmic block; activation (rescue from dofetilide block), less the hit threshold, % at 10 µM; 0.51% of 310,000 active; CHO-hERG, FluxOR thallium flux, dofetilide IC70 present; AID 1511; Q12809;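 active = activation above the mean of controls blocked by dofetilide plus 5 SD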;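 also: thallium influx through hERG after potassium depolarization seen as dye fluorescence rise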
KCNQ1 inh – human KCNQ1 channel inhibition; 1.3% of 310,000 active; AID 2642; CHO-K1 KCNQ1, FluxOR thallium flux fluorescence; stronger effect = higher value; P51787; B-score at 10 µM;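 active = compounds whose thallium flux B-score, printed positive for inhibition, exceeds three library SD while starting fluorescence stays within three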;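 also: channel opened by potassium depolarization with thallium stimulus after 20 min compound exposure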
KCNQ1 act – potentiates or activates the human KCNQ1 potassium channel; P51787; CHO-K1 KCNQ1, thallium flux FluxOR fluorescence; stronger effect = higher value; B-score at 10 µM; 0.35% of 310,000 active; AID 2648;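 active = fluorescence ratio B-score, a plate-corrected score, at least three library SD, with initial intensity B-score within 5 SD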
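Assay system: CHO-K1 cells stably expressing KCNQ1. Medium: assay buffer for compound exposure, DMSO matched across wells. Timing: 37 °C overnight plating, 90-min dark dye load, 20-min compound pretreatment. Signal: kinetic FluxOR fluorescence, 10 s baseline plus 110 s post-stimulus.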
Kir21 inh – inhibitors of mouse Kir2.1 inward-rectifier potassium channel | HEK293-Kir2.1, FluxOR thallium flux fluorescence; stronger effect = lower value | B-score at 10 µM | 0.85% of 310,000 active | AID 1672;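 active = fluorescence ratio B-score at or below minus 3 SD of library scores, with starting-brightness B-score within 2 SD, cut at about -4.2 in these data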;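 also: channel flux triggered by added potassium and thallium sulfate stimulus; B-score of peak minus minimum fluorescence over baseline after thallium stimulus; more negative B-score means stronger Kir2.1 block with less thallium influx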
Of the large screens only hits and unclear results are named; the others gave an inactive call. Most compounds without a hit are left out; they make up all but 3.7% or so of the library.

Cc1ccc(CNC(=O)CCS(=O)(=O)c2cccc3nsnc23)cc1	hERG protect 4.9
O=C(COc1ccccc1)NC(=S)N1CCc2ccccc21	hERG protect 4.9, KCNQ1 act 10
CCOC(=O)C1=NN(C(=O)c2cccc(Br)c2)C(O)(C(C)(C)C)C1 (stereo unspecified)	hERG protect 51, KCNQ1 act 66 (no result: KCNK3 block)
COc1ccc(COCC(O)CN(Cc2ccco2)Cc2ccccc2O)cc1 (stereo unspecified)	Kir21 inh -6.7
Cc1ccc(NCCC(=O)c2cccc([N+](=O)[O-])c2)cc1	KCNQ1 inh 9
CN1C(=O)/C(=N\OC(=O)c2cccc3ccccc23)c2ccccc21	hERG protect 11.5, KCNQ1 act 18
Cc1onc(-c2c(Cl)cccc2Cl)c1C(=O)Nc1nc(C(C)(C)C)cs1	none
CN(Cc1ccon1)Cc1cn(C)nc1-c1ccc2c(c1)OCCO2	none
Fc1cccc(/C=N/Nc2ccccn2)c1	none
Cc1cc(C)nc(N2CCCC(C(=O)NCc3ccccc3)C2)n1 (stereo unspecified)	hERG protect 5.2
COc1ccc(C2CCCN2CC(O)COc2ccccc2C(C)C)cc1 (stereo unspecified)	Kir21 inh -11
Cc1[nH]c2ccc(F)cc2c1CCN(Cc1ccncc1)C(=S)Nc1ccccc1	none
CCNc1nc(NC(C)C)nc(SCCOC(=O)c2ccccc2)n1	none
CCc1c(C)nc(N2CCN(c3cccc(OC)c3)CC2)[nH]c1=O	none
COc1ccc(-c2noc(CCC(=O)N3CCN(c4cccc(C)c4C)CC3)n2)cc1	none (no result: KCNK9 inh, hERG protect, KCNQ1 inh, KCNQ1 act, Kir21 inh)
COc1ccc(CCNC(=O)C2CCN(C(=O)c3ccc(OC)c(OC)c3)CC2)cc1	none
CC(C(=O)O)n1c(-c2ccn[nH]2)n[nH]c1=S (stereo unspecified)	none
O=C(CCCOc1ccc(Br)cc1)NCCc1ccc(OC(F)F)cc1	none
CCOc1cc(CNCC(C)C)cc(Cl)c1OCc1ccccc1	Kir21 inh -14
Cc1nnc(NC(=O)C23CC4CC(CC(C4)C2)C3)s1	none
Cc1ccc(C)c(NC(=O)c2ccccc2C(=O)c2ccccc2)c1	KCNK9 inh -10.2 (no result: KCNK3 block)
CCOC(=O)N1CCN(c2ncnc3scc(-c4ccc(Cl)cc4)c23)CC1	none
CCN(CC)CCCN(C(=O)c1ccco1)c1nc(-c2ccc(Cl)cc2)cs1	Kir21 inh -6.16
Cc1ccc(C(C[N+](=O)[O-])c2c(C)[nH]n(-c3ccccc3)c2=O)cc1 (stereo unspecified)	Kir21 inh -11.5
COc1cc(Cl)c(C)cc1NC(=O)CSc1nnc(CCC(=O)O)c(=O)[nH]1	none
O=C(COC(=O)C1CC(=O)N(Cc2ccco2)C1)c1ccc(OC(=O)c2ccccc2)cc1 (stereo unspecified)	Kir21 inh -6.21
CCCc1cc(-c2nc(N)ncc2-c2ccc3c(c2)OCCCO3)c(O)cc1OC	KCNQ1 inh 7
CCCSCCCNC(=O)c1ccc(NC(=O)C2=CSCCO2)cc1	none
O=S(=O)(c1cc(Cl)cc(Cl)c1)N1CCC2CC1c1cc(Cl)ccc12 (stereo unspecified)	none (no result: KCNK9 inh, hERG protect, KCNQ1 inh, KCNQ1 act, Kir21 inh)
COc1ccc2c(c1)CCCN2C(N)=Nc1ccc(Cl)cc1	Kir21 inh -7.59
Cc1ccc(CNC(=O)C2(NC(=O)Nc3ccc(C)cc3)CCCCC2)cc1	hERG protect 4.6
CC(C)Oc1ccc(CNC(=O)Cn2c(=O)oc3ccccc32)cc1	none
Cc1onc(-c2ccc(Cl)cc2Cl)c1-c1csc(N/N=C/c2ccccc2Cl)n1	none
CCN(CC)C(=S)NC(=O)c1ccc(OC)c(Br)c1	KCNQ1 act 8
CCCCn1nc(C(=O)Nc2ccccc2N2CCCC2)c2ccccc2c1=O	KCNK3 block -8.7 (no result: KCNK9 inh, hERG protect, KCNQ1 inh, KCNQ1 act, Kir21 inh)
COc1ccccc1/C=C/C=C1\Oc2c(ccc(O)c2CN2CCN(CCO)CC2)C1=O	KCNK9 inh -6.8, KCNQ1 inh 6
CC(Sc1nnc2ccccn12)C(N)=O (stereo unspecified)	hERG protect 5.0
COc1ccc(/C=C2\SC(=S)N(CC(=O)NC3C=CS(=O)(=O)C3)C2=O)cc1 (stereo unspecified)	none
O=C(CSc1n[nH]c(-c2ccc(S(=O)(=O)N3CCCCC3)cc2)n1)Nc1nccs1	hERG protect 6.5
CCCCOc1ccc(Br)cc1/C(C)=N/NC1=NCCN1	Kir21 inh -8.1
